Bioassay records deposited in PubChem BioAssay by The Scripps Research Institute Molecular Screening Center.
M4 ag – CHRM4 agonism in calcium assay. CHO-K1 hM4/Gqi5, Fluo-8 calcium fluorescence; vehicle 0%, full acetylcholine response 100%. P08173. AID 624127. actives 0.14% (n = 360,000). activation, % at 3 µM;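 active means activation above the run mean over all test wells plus 3 SD, cut at about 32% in these data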;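 further: peak over basal fluorescence ratio per well then scaled between controls; 0% = DMSO wells and 100% = acetylcholine at EC100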
Target sequence (P08173 whole entry, looked up): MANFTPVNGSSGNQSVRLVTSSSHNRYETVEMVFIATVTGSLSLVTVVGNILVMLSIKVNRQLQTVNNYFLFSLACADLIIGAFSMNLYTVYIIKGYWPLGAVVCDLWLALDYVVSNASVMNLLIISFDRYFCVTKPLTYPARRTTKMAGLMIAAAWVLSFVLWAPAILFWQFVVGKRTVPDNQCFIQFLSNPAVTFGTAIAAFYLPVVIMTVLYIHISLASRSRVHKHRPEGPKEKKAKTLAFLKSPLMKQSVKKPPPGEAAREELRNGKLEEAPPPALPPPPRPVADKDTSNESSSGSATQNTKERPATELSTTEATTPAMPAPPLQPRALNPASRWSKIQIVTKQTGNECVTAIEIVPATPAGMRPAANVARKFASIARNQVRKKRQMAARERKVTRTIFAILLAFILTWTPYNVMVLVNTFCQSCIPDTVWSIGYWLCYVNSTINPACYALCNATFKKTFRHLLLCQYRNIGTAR
M5 PAM – potentiates acetylcholine response at human M5 receptor; actives 0.3% (n = 360,000); CHO-K1 hM5, Fluo-8 calcium, ACh EC20 PAM; 0% = ACh EC20, 100% = ACh EC100; P08912; activation, % at 3 µM;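 active means activation above the run cutoff, the mean activation of all test compounds plus 3 SD, cut at about 18% in these data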
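Assay system – human M5 receptor in CHO-K1 cells · Read-out – % activation, ACh-normalized · Technique – Fluo-8 calcium fluorescence · Dosing – single-point, 3 µM nominal · Incubation – Fluo-8 loading 80 min at 37 °C plus 30 min room temperature · Repeats – singlicate, one well per test compound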
CHRM5 agonist – agonists of human muscarinic M5 receptor (CHRM5); P08912; CHO-K1 hM5 cells, Fluo-8 calcium fluorescence; 0% DMSO wells, 100% maximal acetylcholine response; activation, % at 3 µM; actives 0.19% (n = 360,000); AID 624037;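 active means activation above the run's mean over test compounds plus 3 SD, cut at about 23% in these data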;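 further: signal is peak over basal fluorescence ratio across the kinetic read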
M5 antag – CHRM5 antagonism in calcium assay. AID 624040. CHO-hM5 cells, Fluo-8 calcium fluorescence, ACh EC80. P08912. actives 0.59% (n = 360,000). inhibition, % at 3 µM;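 active means inhibition above a per-plate cutoff, the mean of that plate's test compounds plus 3 SD, cut at about 27% in these data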;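 further: 0% = acetylcholine EC80 with DMSO and 100% = DMSO without agonist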
CHRM4 antagonist – CHRM4 antagonism in calcium assay; P08173; CHO-hM4 cells, ACh EC80, Fluo-8 calcium fluorescence; inhibition, % at 3 µM; actives 0.73% (n = 360,000);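 active means inhibition above its plate's cutoff, the mean inhibition of sample wells plus 3 SD, cut at about 27% in these data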;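 further: 0% = acetylcholine EC80 with DMSO and 100% = DMSO without agonist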
M4 PAM – potentiates acetylcholine response at human M4 receptor. CHO-K1 hM4/Gqi5, Fluo-8 calcium fluorescence, ACh EC20; 0% = ACh EC20, 100% = maximal ACh. actives 0.4% (n = 360,000). activation, % at 3 µM;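 active means activation above its plate's cutoff, the mean activation of sample wells plus 3 SD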
The depositor's hits bear a star. Compounds with a hit are over-represented: about 1.8% of the library has one in this group of screens.

SMILES	M4 ag	M5 PAM	CHRM5 agonist	M5 antag	CHRM4 antagonist	M4 PAM
C=CCNc1sc(C(=O)c2ccccc2)c(N)c1-c1nc2ccccc2s1	-2.7	19.7*	-6.0	-5.6	-3.3	28.8*
OC[C@@H]1CN(Cc2ccc(F)cc2)C[C@H](n2cnc3c(N4CCCC4)ncnc32)O1	4.2	-3.5	0.6	-2.7	-5.7	-2.5
CC(=O)Nc1cccc(NC(=O)c2cc(-c3cccnc3)nc3ccc(Br)cc23)c1	27.3	-18.0	6.4	15.9	31.4*	-12.2
C[C@@H]1CCCCO[C@H](CN(C)S(=O)(=O)c2cn(C)cn2)[C@H](C)CN([C@@H](C)CO)C(=O)c2cc(NC(=O)c3ccccc3)ccc2O1	0.4	1.0	0.7	9.0	0.0	3.1
CCn1c(CNc2ccccc2Cl)nnc1SCCN1CCCCC1	0.8	-6.8	-7.7	0.7	32.6*	-18.9
O=C(Nc1cc(S(=O)(=O)N2CCCCC2)ccc1Cl)c1ccccc1NS(=O)(=O)c1ccc(F)cc1	8.2	-15.4	4.4	30.4*	13.4	5.5
O=C(Cn1c(=O)cnc2ccccc21)NCC(=O)Nc1ccc(F)c(F)c1	1.9	-2.0	-0.8	-4.5	-25.6	8.7
CCSc1nnc(NC(=O)CSc2nncc(=O)n2N)s1	0.4	5.6	5.6	14.6	-3.8	4.1
NC(=O)C1CCN(C(=O)CNC(=O)c2ccc(F)cc2)CC1	0.0	4.4	-0.2	17.9	-2.9	-1.6
CN(CCc1ccccn1)C(=O)CCNC(=O)Cn1cnc2ccccc2c1=O	2.2	1.5	1.7	5.7	-13.5	19.0*
[N-]=[N+]=NCCN1CCN(CCc2ccccc2)CCC1=O	1.9	-7.7	-3.2	13.8	2.7	1.2
COc1ccc(N2CCN(C(=O)COC(=O)/C=C/c3ccc(C(F)(F)F)cc3)CC2)cc1	1.0	7.9	-0.7	-11.6	-2.2	-0.2
CC(Cc1cccs1)NC(=O)Nc1ccc([N+](=O)[O-])cc1 (configuration not stated)	11.4	-14.4	2.9	29.6*	2.5	-11.1
CCN1CCN(CCn2c(=S)[nH]c3cc4c(cc3c2=O)OCO4)CC1	0.3	-18.9	-6.5	28.6*	6.4	-8.1
COc1ccccc1N(CC(=O)Nc1ccc2c(c1)OCCO2)S(=O)(=O)c1ccc(C)cc1	3.1	-5.8	-4.4	12.0	-10.2	-1.8
CC(C)(C)c1cc(CCC(=O)NNC(=S)NC(=O)c2ccccc2)cc(C(C)(C)C)c1O	36.6*	-9.6	14.1	15.8	3.9	-10.4
CCC(CO)NCC#Cc1ccccc1 (configuration not stated)	1.9	1.5	-6.3	6.7	40.2*	-15.8
Cc1ccc(CN2CC(N3CCCC3)CS2(=O)=O)cc1 (configuration not stated)	-0.5	-3.2	0.2	4.1	-4.6	2.2
CC(Sc1cnccn1)C(=O)O (configuration not stated)	21.8	-15.0	-1.5	31.5*	6.9	-9.2
Cc1ccc(S(=O)(=O)N2CCNC(=O)CC2)cc1	1.3	-2.1	0.6	1.3	-2.5	8.6
O=C(CN1CCN(C(=O)CNC(=O)c2ccc(N3CCCC3=O)cc2)CC1)Nc1cccc(F)c1	0.1	0.7	-1.0	3.0	-2.6	0.7
Cc1noc(C)c1C(=O)Nc1ccc(S(=O)(=O)N2CCCCC2)cc1	5.8	-1.0	-2.1	9.8	1.6	16.2*
COc1ccc2c([N+](=O)[O-])c(Cl)[nH]c2c1	-0.1	8.4	-2.6	2.4	5.8	-2.3
COc1ccc(Br)c(Cn2c(C)c(C(=O)NCCC#N)sc2=O)c1	1.7	2.5	-0.7	-5.0	-2.9	11.2
O=C(Nc1cccc(Cl)c1)Nc1csc([N+](=O)[O-])c1	15.3	-25.6	2.3	28.4*	19.3	5.7
SMILES	M4 ag	M5 PAM	CHRM5 agonist	M5 antag	CHRM4 antagonist	M4 PAM
CCOc1ccc(C(=O)NCCCn2ccnc2)cc1	-0.1	18.1*	-7.4	-0.3	3.2	5.0
O=C(NCCCn1ccnc1)C(=O)NCC(c1ccco1)N1CCN(c2ccccc2)CC1 (configuration not stated)	1.6	0.0	-0.5	3.8	33.0*	-6.3
O=C(CCn1cnc2ccccc2c1=O)Nc1ccc2c(c1)OCCO2	1.6	24.8*	-5.3	-8.4	-5.8	0.8
C=CCC1(CC=C)CCCN1C(=O)c1cc(COc2ccc(C)nc2)on1	20.8	-14.9	2.7	50.7*	20.2	-10.2
O=C1NC(=Nc2ccccc2)SC1Cc1ccccc1 (configuration not stated)	18.2	-11.0	-3.0	27.0*	-2.2	-3.6
CCOC(=O)c1cnc2c(ccc3ccccc32)c1NCCN(C)C	0.8	9.8	9.8	-1.2	12.0	-3.6
O=C(NCc1cccnc1)c1ccc(S(=O)(=O)N2CCCCC2)cc1	4.2	1.4	1.3	-5.1	-6.5	8.0
COc1ccccc1NC(=O)CSc1nncn1N	1.3	19.3*	6.0	-6.2	6.0	-1.2
O=C(NCc1cc2ccccc2[nH]1)c1ccccc1F	0.6	-1.1	-1.8	9.9	-6.8	-1.8
Cc1ccc(NC(=O)CNC(=O)Cn2cnc3sc(C)c(C)c3c2=O)cc1F	0.1	0.4	0.2	-0.4	-4.2	3.3
CCCCN(CCCC)c1ccc(C(=O)c2ccccc2C(=O)O)c(O)c1	34.2*	-2.0	10.4	2.6	21.3	-25.9
CCN(C(=O)COC(=O)c1nc(Cl)ccc1Cl)c1c(N)n(Cc2ccccc2)c(=O)[nH]c1=O	1.4	7.3	3.3	0.3	1.8	13.5
C/C(CC1CC(C)(C)OC1=O)=N\NC(N)=S (configuration not stated)	0.3	15.0	1.5	-8.3	-1.6	6.7
OC(C#CCN1CCCCCC1)(c1ccccc1)c1cccnc1 (configuration not stated)	12.8	-32.1	-18.4	55.3*	82.1*	-60.5
C=C(Cl)COc1ccc2c(C)cc(=O)oc2c1	-2.0	18.1*	-3.9	-13.9	8.0	10.0
CN(Cc1ccc(OC(F)F)cc1)C(=O)c1cccc(S(=O)(=O)N2CCN(c3ccccc3)CC2)c1	28.7	-45.4	4.3	28.8*	38.9*	-12.8
Nc1[nH]n2c(=O)c3c(nc2c1N=Nc1ccccc1)CCCC3	1.0	8.1	-4.5	21.0	10.3	30.1*
Cc1c(CCC(=O)NCCCC(=O)O)c(=O)oc2cc3oc4c(c3cc12)CCCC4	0.9	-1.3	-2.9	3.3	1.3	3.1
COc1ccc(OCc2nn3c(-c4cccc(OC)c4)nnc3s2)cc1	1.9	3.7	-2.1	-5.2	-12.6	20.9*
